# High-throughput results (PubChem)
# Hsp70 activator: switches on Hsp70 transcription; AID 1203; activation, % at 10 µM; HeLa Hsp70 promoter luciferase reporter, luminescence; scaled: vehicle 0, proteasome-inhibitor control 100%; actives 0.04% (n = 200,000);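 active means activation above the mean across all tested compounds plus 3 SD, cutoff set per campaign, cut at about 5.5% in these data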;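 further: 100% = MG132 at 30 µM as the positive control and 0% = DMSO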
# NOD2 RIPK2 PPI: inhibitors of human NOD2-RIPK2 interaction; actives 0.38% (n = 360,000); inhibition, % at 4.98 µM; CHO BLA complementation NOD2-RIPK2, CCF4 ratio; O43353; in the data active means inhibition above about 21%;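 further: 0% = vehicle only and 100% = reference blocker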
# TLR4-MyD88 BLA: TLR4-MyD88 interaction inhibition in cells | HeLa CL3-4 TLR4/MyD88 BLA complementation, FRET ratio | actives 0.18% (n = 200,000) | inhibition, % at 8.4 µM | O00206+Q99836 | AID 861; in the data active means inhibition above about 25%;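 further: 0% = vehicle and 100% = reference inhibitor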
# b-catenin transl: modulators of beta-catenin nuclear translocation; HeLa beta-catenin nuclear translocation, immunofluorescence imaging; nuclear translocation activity, % at 5 µM; actives 0.3% (n = 190,000); AID 1665;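 active means nuclear translocation activity above 50% at 5 µM, with a well cell count of 50 or more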;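 further: per-cell ratio of nuclear to cytoplasmic median beta-catenin stain intensity; plate controls were DMSO negative control for no effect and GSK-3 inhibitor IX positive control for full effect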
#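 System: HeLa cells, endogenous beta-catenin; compound dosing: 5 µM primary single dose, 0.1% DMSO, 0.02–20 µM confirmation series; incubation: 24 h compound exposure at 37°C, 5% CO2; signal: beta-catenin immunofluorescence imaging with DAPI; evaluation: % activation, nuclear-to-cytoplasmic median beta-catenin signal ratio per cell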
# TLR9-MyD88 block: inhibitors of human TLR9-MyD88 binding | AID 504734 | actives 0.21% (n = 340,000) | CHO BLA complementation TLR9-MyD88, CCF4 FRET ratio | inhibition, % at 4.98 µM;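 active means inhibition above the mean over all tested compounds plus 3 SD, cut at about 21% in these data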;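 further: 0% = DMSO only wells and 100% = clavulanate BLA inhibitor control wells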
# MT stabilize HCS: microtubule stabilizers in HeLa cells | HeLa tubulin immunostaining HCS, 24 h; share of cells brighter than vehicle mean+2SD | % tubulin-high responders, % at 10 µM | actives 0.83% (n = 200,000) | AID 2205;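 active means plate Z-score above 3 for both tubulin-high and condensed-nucleus cell shares, with cell loss under 80%, at 10 µM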;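 further: anti alpha tubulin signal scored within the nucleus-defined area of each cell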
# The depositor's hits bear a star; · = not tested or not shown. Hits are enriched below; roughly 1% of the tested compounds scored in any of these assays.
SMILES,Hsp70 activator,NOD2 RIPK2 PPI,TLR4-MyD88 BLA,b-catenin transl,TLR9-MyD88 block,MT stabilize HCS
C=CCOC(=O)C1=C(C)OC(N)=C(C#N)C1c1ccco1 (stereo unspecified),·,-13.9,·,-1.5,3.6,·
COC(=O)c1cccc(N2CCCC2=O)c1,·,7.5,·,0.9,8.2,·
COc1cc(C)c(C(C)C)cc1S(=O)(=O)n1cnc(C)c1,0.9,-2.4,8.1,93.1*,10.3,14.2*
O=C(/C=C/c1ccco1)NC(=S)Nc1ccc(N2CCOCC2)c(Cl)c1,0.1,-0.7,2.2,-0.2,-1.3,48.1*
COc1cc(Cn2c3ccc(NC(=O)NCc4ccc(F)cc4)cc3c(=O)n2C)ccc1F,·,-3.4,·,·,·,·
CCCCN(CC)CCCNC(=O)C1CCN(c2ncnc3c2sc2cccc(F)c23)CC1,-0.5,4.1,13.1,-0.2,1.8,2.2
O=C(Nc1cc(=O)[nH]c(=O)[nH]1)c1cccc(Br)c1,0.0,-8.3,-11.1,2.2,9.6,25.1*
O=C(NC1CC1)C1CCCN1S(=O)(=O)c1ccc2ccccc2c1 (stereo unspecified),0.0,-10.1,-6.5,7.7,-3.0,24.4*
Cc1nn(-c2ccccc2)c2[nH]c(=O)c(CNc3ccc(N4CCOCC4)cc3)cc12,-0.2,1.6,-15.6,0.6,-6.6,52.3*
COc1ccccc1N1CCN(C(=S)Nc2cccc(C)c2)CC1,-0.2,-8.6,1.4,5.6,-0.5,8.7*
COc1ccccc1/C=C/C(=O)Nc1ccc2c(c1)OCCO2,-0.1,-15.5,1.7,72.8*,3.4,24.4*
Oc1ccc(Br)cc1/C=N/NC(=S)NCCc1ccccc1,·,12.9,·,·,16.9,·
COc1ccc(CCNc2c(C)c(C)nc3ncnn23)cc1,0.7,-1.7,0.0,14.7,-4.5,30.0*
COc1cccc(C(=O)Nc2sc3c(c2C#N)CCN(C(C)=O)C3)c1,0.8,-9.0,-2.3,53.2*,-3.6,28.0*
CCN(CC)C(=O)COc1c(-c2ccco2)oc2ccccc2c1=O,·,-12.5,·,·,-12.5,·
Oc1ccc(-c2nc(-c3ccc(O)c(O)c3)cs2)cc1,0.3,7.8,0.0,66.4*,0.1,14.6*
COc1cc(C(=O)c2c(C)c(CCC#N)n3ccccc23)cc(OC)c1OC,-0.1,0.3,3.6,61.0*,-4.5,19.5*
NC(=S)N=Nc1c(O)n(Cc2ccc(F)cc2)c2ccccc12,-0.4,2.3,5.0,0.1,-8.7,2.6
COCCSc1nnc(NC(=O)CCS(=O)(=O)c2ccccc2)s1,·,-5.0,·,·,-10.2,·
COc1ccc2cc(C#N)c(Nc3cccc(F)c3)nc2c1,-0.3,-6.5,2.3,0.7,8.1,2.4
COC(=O)c1ccccc1NC(=O)c1cccc(COc2ccccc2Cl)c1,0.9,-5.6,-3.6,122.6*,-4.7,46.0*
CC1(C(=O)OCC(=O)Nc2nc(-c3ccc(F)c(F)c3)cs2)CC1(Cl)Cl (stereo unspecified),·,1.7,·,·,-7.7,·
Cc1ccc(NC(=O)C(=O)NCCOc2ccccc2Cl)cc1,-0.3,-1.8,4.8,-1.7,-2.8,4.4
Cc1cc(/C=C2\C(=N)N3N=C(C(C)C)SC3=NC2=O)c(C)n1Cc1ccccc1,·,-1.5,·,-1.9,-5.2,·
CCOc1ccc(S(=O)(=O)N(C(=O)c2ccco2)c2cc3sc(=O)oc3c3ccccc23)cc1,-0.1,-2.1,2.8,0.4,-14.8,19.1*
SMILES,Hsp70 activator,NOD2 RIPK2 PPI,TLR4-MyD88 BLA,b-catenin transl,TLR9-MyD88 block,MT stabilize HCS
C=CCNc1nc(-c2ccccc2)c(C(=O)OCC)cc1C#N,0.0,2.4,-5.9,0.7,-7.6,33.2*
CCCCC(=O)Nc1nc2ccc(C(=O)OC)cc2s1,0.2,-4.4,-12.3,0.6,-3.0,24.7*
CCOC(=O)c1[nH]c2ccc(OC)cc2c1NC(=S)N1CCN(c2ccccc2OC)CC1,-0.1,3.7,-1.7,1.9,-1.8,20.1*
CCOC(=O)C1=C(C)NC2=C(C(=O)OC2)C1c1ccccc1 (stereo unspecified),-0.3,-3.7,-11.7,81.3*,-4.0,27.5
CCC1(c2ccc(OC)cc2)NC(=O)N(CC(=O)c2ccc3c(c2)OCCO3)C1=O (stereo unspecified),·,11.9,·,·,-11.4,·
O=C(N/N=C/c1ccc([N+](=O)[O-])o1)c1cc(-c2ccc(-c3ccccc3)cc2)nc2ccccc12,-0.3,10.6,1.1,45.9,7.6,12.4*
COc1c(C)cc(C(O)c2ncc(-c3ccc4ccccc4c3)[nH]2)cc1C (stereo unspecified),·,-8.2,·,·,·,·
Cc1ccc(NC(=O)/C=C/c2ccco2)nc1,0.9,10.6,-3.0,146.2*,-3.7,3.6
CCOC(=O)C(C)Sc1nc2c(cnn2-c2ccc(C)cc2)c(=O)[nH]1 (stereo unspecified),-0.1,8.6,-2.9,0.6,4.0,42.8*
O=C(COc1ccc(/C=C\[N+](=O)[O-])cc1)N1CCOCC1,0.6,-3.4,9.2,-0.5,-1.3,10.1
CCCNc1nc(-c2ccccc2)c(C(=O)OCC)cc1C#N,-0.1,8.8,-2.7,19.6,-3.7,27.4*
Cc1cc(C)c(S(=O)(=O)Nc2ccc3c(c2)CCC3)c(C)c1,-0.3,-7.8,2.4,16.0,8.6,13.5*
CCn1c(/C=C/c2ccccc2)nc2ccccc21,-0.2,-4.8,5.6,1.2,7.3,2.9
N=c1c2c(ncn1Cc1ccco1)Oc1cc(O)ccc1C2c1ccccc1 (stereo unspecified),·,-5.8,·,0.7,-6.3,·
Cc1ccc(NS(=O)(=O)c2ccc(-c3cnc(C4CC4)o3)cc2)cc1,·,1.9,·,·,-9.0,·
COc1ccc(OCC(O)CNC(C)c2ccccc2)cc1 (stereo unspecified),·,1.9,·,·,-6.5,·
Cc1cc(F)ccc1-c1cc(C(=O)Nc2ccccc2)[nH]n1,·,-2.2,·,·,·,·
COc1ccc(C(=O)N2CCN(c3cccc(Cl)c3)CC2)c(OC)c1,-0.1,2.4,5.4,·,-1.8,43.7*
COC(=O)c1cc2ccsc2n1CC(=O)Nc1cc(Cl)ccc1OC,-0.3,-4.0,5.3,·,3.5,30.0*
COc1ccc(OCC(=O)Nc2ccc3c(c2)OCO3)cc1,·,-5.7,·,·,1.2,·
CCOc1ccccc1C(=O)N1CCN(c2cccc(Cl)c2)CC1,0.2,8.4,2.8,68.6*,-4.9,14.8*
CCCN1C[C@@H](C)[C@@H](OC)CN(C)C(=O)c2ccc(NC(=O)c3cccc(F)c3)cc2OC[C@H]1C,·,0.2,·,·,·,·
CCc1nc(N2CCN(C(=O)c3ccco3)CC2)c2oc3ccccc3c2n1,-0.3,6.5,-3.4,14.2,-6.7,26.7*
COc1ccc(CNC(=O)Cc2cccs2)cc1,·,-5.8,·,·,-7.8,·
CCCCn1nnnc1C(c1cc2ccccc2o1)N1CCN(c2c(C)cccc2C)CC1 (stereo unspecified),·,-3.2,·,·,·,·
